Measurements as given in publication PMC3723589 (Channels, 2010).
Values joined by “and” are separate entries in the source; they are usually repeats but may differ in a detail not shown here. Equal entries are not always repeated. “Also recorded” adds a separate entry of the source. Where two headings read alike, the source gives them in different places.

Assays:
[1] = target: T1, mouse Slo1 K+ channels (Mus musculus, UniProt Q08460); test: Block of Slo1 currents, blocker applied extracellularly to outside-out patches; format: cell-based
T1 sequence (Q08460 66-1209 limits assumed): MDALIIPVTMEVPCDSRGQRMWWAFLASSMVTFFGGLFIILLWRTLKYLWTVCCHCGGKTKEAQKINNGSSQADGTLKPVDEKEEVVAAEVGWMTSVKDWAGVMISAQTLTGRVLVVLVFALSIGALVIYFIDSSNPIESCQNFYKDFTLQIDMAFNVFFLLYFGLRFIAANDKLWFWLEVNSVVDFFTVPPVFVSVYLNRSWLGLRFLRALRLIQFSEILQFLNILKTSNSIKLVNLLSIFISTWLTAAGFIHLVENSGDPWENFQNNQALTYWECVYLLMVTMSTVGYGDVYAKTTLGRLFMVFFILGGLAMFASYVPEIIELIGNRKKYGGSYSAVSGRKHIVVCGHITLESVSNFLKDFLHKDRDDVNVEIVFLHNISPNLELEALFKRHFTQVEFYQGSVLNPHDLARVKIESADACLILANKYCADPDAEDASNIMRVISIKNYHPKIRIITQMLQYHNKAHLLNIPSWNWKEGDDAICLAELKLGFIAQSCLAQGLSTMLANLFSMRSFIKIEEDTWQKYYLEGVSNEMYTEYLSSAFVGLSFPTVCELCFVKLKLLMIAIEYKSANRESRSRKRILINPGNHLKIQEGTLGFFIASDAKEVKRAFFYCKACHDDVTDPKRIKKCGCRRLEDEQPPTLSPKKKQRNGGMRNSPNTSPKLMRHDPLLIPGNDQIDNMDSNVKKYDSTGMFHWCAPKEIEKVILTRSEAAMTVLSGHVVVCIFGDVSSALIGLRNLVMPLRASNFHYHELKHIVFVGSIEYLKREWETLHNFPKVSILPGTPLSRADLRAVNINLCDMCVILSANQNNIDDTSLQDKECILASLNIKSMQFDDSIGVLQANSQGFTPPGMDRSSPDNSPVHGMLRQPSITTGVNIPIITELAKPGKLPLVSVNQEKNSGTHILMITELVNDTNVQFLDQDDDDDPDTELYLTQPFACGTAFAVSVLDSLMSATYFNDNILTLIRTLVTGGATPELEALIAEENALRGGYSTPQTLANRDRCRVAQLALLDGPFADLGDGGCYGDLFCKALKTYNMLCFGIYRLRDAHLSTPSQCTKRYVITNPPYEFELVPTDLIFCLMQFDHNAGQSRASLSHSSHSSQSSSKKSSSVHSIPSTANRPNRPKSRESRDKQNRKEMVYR

[2] = test system: MC13 (Slo1(1-181):Slo3(171-1121)); test: Block of MC13; format: cell-based, mouse; details: at 0 mV
[3] = target: T2, MC13 (Slo1(1-181):Slo3(171-1121)) (Mus musculus, UniProt O54982); test: Block of MC13; format: cell-based; details: for effect of extracellular 4-AP on MC13/Slo3 currents: 4-AP up to 100 mM at pH 7.0, pipette pH 8.5
T2 sequence (Q08460 66-246 partner, one chain of several): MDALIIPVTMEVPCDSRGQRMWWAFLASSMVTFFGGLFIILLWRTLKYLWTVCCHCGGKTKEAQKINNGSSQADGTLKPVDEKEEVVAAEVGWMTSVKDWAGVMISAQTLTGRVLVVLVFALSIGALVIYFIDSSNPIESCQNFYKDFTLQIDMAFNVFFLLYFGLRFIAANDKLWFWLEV

[4] = pK and percent protonation of tertiary amines; format: physicochemical; details: calculated from pK 9.2
[5] = test system: human sperm; details: cited from earlier work
[6] = target: T3, mouse Slo3 K+ channels (Mus musculus, UniProt O54982); format: cell-based
T3 sequence (O54982 1-1121): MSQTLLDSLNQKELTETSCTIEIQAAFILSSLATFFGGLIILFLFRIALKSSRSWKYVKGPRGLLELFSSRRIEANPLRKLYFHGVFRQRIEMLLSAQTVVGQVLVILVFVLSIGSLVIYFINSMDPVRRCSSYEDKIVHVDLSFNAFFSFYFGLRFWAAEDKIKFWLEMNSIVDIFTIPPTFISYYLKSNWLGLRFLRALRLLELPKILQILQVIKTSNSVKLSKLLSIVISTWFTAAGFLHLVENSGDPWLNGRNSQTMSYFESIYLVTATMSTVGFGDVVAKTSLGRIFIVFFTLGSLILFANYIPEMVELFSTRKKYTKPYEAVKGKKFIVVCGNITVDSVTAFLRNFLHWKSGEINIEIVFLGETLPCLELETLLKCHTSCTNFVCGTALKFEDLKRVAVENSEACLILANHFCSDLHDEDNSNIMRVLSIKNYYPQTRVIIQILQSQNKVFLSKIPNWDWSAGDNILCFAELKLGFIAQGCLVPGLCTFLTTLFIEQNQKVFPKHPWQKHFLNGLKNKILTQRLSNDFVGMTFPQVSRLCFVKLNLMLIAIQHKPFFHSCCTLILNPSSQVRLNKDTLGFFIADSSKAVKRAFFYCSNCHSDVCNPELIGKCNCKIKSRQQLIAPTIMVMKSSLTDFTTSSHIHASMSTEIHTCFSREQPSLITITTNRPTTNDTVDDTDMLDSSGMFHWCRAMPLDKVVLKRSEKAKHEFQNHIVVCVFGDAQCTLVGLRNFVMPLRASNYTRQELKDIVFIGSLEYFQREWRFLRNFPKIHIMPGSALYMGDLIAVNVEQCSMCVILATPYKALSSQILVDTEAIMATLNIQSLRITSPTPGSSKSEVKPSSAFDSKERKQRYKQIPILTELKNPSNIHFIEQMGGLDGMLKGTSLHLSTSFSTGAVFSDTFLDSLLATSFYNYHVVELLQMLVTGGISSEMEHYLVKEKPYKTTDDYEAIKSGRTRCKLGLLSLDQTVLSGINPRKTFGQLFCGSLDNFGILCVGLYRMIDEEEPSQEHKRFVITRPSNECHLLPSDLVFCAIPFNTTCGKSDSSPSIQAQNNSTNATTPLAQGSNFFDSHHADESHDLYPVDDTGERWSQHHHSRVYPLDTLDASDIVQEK

[7] = target: T2, MC13 (Slo1(1-181):Slo3(171-1121)); format: cell-based; details: pH 8.5
[8] = target: T1, mouse Slo1 K+ channels; test: Block of Slo1 currents, blocker applied cytosolically to inside-out patches; format: cell-based; details: for zδ / zc / zo / zo (zδ) / Kd: 300 μM Ca2+; for zc / zo / zo (zδ) / Kd: pH 8.5
[9] = test system: murine sperm; details: cited from earlier work
[10] = target: T4, mouse Slo3 K+ channels (Mus musculus, UniProt O54982); test: Block of Slo3 currents by extracellular blockers; format: cell-based
T4 sequence (O54982 171-1121 limits assumed): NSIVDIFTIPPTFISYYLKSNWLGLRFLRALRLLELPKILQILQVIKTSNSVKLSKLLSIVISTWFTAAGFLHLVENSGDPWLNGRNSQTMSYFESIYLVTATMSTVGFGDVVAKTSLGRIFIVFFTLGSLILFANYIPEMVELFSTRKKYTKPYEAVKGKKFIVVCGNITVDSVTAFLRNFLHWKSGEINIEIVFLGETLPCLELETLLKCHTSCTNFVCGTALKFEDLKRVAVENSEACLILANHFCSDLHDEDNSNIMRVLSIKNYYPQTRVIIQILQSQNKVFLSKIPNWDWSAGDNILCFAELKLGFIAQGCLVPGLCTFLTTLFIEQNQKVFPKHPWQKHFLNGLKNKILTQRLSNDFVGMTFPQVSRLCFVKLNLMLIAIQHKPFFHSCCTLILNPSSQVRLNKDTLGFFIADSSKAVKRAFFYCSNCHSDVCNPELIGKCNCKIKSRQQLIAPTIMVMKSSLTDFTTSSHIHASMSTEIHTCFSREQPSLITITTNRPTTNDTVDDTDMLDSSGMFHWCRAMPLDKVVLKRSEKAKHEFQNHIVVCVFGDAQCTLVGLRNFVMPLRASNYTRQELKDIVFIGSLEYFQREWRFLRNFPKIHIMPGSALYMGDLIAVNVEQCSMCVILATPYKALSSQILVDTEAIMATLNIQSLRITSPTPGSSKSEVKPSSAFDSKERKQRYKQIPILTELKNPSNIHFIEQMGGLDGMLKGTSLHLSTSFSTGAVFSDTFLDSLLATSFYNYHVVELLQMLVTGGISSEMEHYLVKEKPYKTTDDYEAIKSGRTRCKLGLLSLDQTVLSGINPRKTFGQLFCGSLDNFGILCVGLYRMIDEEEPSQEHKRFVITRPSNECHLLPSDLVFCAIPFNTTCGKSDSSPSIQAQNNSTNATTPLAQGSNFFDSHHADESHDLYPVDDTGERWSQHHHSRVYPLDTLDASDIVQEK

[11] = test system: BK single channels; details: symmetrical K+ solutions, cited from earlier work
[12] = test system: BK single channels; details: symmetrical K+ solutions, cited from earlier work; remark: listed apart in the source
[13] = test system: Slo1/BK-type channels; details: read-out: extracellular TEA concentration for blockade (half block); cited from earlier work
[14] = test system: sperm; details: TEA at 2.5–10 mM; cited from earlier work
[15] = target: Slo1-Y294V (Mus musculus, UniProt Q08460, Y359V); test: Block of Slo1-Y294V currents by extracellular CTX or TEA; format: cell-based; details: TEA up to 10 mM
Sequence of Slo1-Y294V (Q08460 66-1209 Y359V limits assumed): as the sequence (Q08460 66-1209 limits assumed) above, with Y294V counted along it
Outline: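 Excised outside-out patches at room temperature (~22–25°C), with blocker applied to the extracellular face by a multi-barrel local perfusion system, one barrel flowing at a time. The extracellular solution was (mM) 140 K-methanesulfonate, 20 KOH, 10 HEPES, 2 MgCl2, pH 7.0. The pipette (cytosolic) solution was 140 K-methanesulfonate, 20 KOH, 10 HEPES, with 10 μM Ca2+ for CTX tests.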

[16] = cytosolic 4-AP, fit OB-CB (2a) 2 params
[17] = cytosolic 4-AP, fit OB-CB (2') 4 params
[18] = read-out: Kb, block by cytosolic TEA
[19] = cytosolic TEA, 0 Ca2+, fit OB-CB (2a) 2 params
[20] = cytosolic TEA, fit OB-CB (2') 4 params
[21] = cytosolic TEA, fit OB-CB (2a) 2 params

Nc1ccncc1 [4-AP, 4-aminopyridine]
zo ([1]; extracellular 4-AP, 300 μM Ca2+, pH 8.5, fit OB-CB (2a) 2 params): 0.48 ± 0.04 e
difference in affinity of Slo1 and Slo3 channels for extracellular 4-AP [2]: at least 20 fold
effect of extracellular 4-AP on MC13/Slo3 currents [3]: relatively insensitive; also recorded: little effect; also recorded: essentially no blocking effect
effect of extracellular 4-AP on MC13/Slo3 currents ([3]; listed as 4-APo): without effect
percent protonated ([4]; 4-AP at pH 7.0): 99.4%
percent protonated ([4]; 4-AP at pH 8.5): 83.4%
concentration disrupting volume regulation [5]: 1 to 4 mM
zo ([6]; cytosolic 4-AP, pH 8.5, fit OB-CB (2a) 2 params): 0.16 ± 0.01 e
Slo3 more sensitive than Slo1 to cytosolic 4-AP ([6]; open channel block): 10–15 fold
zc ([7]; cytosolic 4-AP, fit OB-CB (2') 4 params (zo fixed 0)): 0.26 + 1.05 e
zo [7, 16]: 0.17 ± 0.02 e
zo (zδ) ([7]; cytosolic 4-AP, open channel block OB (1a) 2 params): 0.02 ± 0.03 e
zδ ([8]; cytosolic 4-AP at pH 7.0, Scheme 1a (Fig. 7C)): 0.17 ± 0.01 e and 0.18 ± 0.02 e
zδ ([8]; cytosolic 4-AP at pH 8.5, Scheme 1a (Fig. 7D)): 0.05 ± 0.06 e
zδ ([8]; cytosolic 4-AP at pH 8.5, state-independent Scheme 2a (Fig. 7D)): 0.11 ± 0.03 e
zc [8, 17]: 0.33 ± 0.32 e
zo [8, 17]: 0.12 ± 0.03 e
zc [8, 16]: 0.10 ± 0.02 e
zo (zδ) ([8]; cytosolic 4-AP, state-independent OB-CB (2a) 2 params): 0.10 ± 0.02e e
z(p) ([8]; cytosolic 4-AP, pH 7.0 and 8.5 fit simultaneously with two-site Scheme 3): 0.19 ± 0.02 e
concentration disrupting volume regulation [9]: 1 to 4 mM

CC[N+](CC)(CC)CC [TEA, tetraethylammonium]
block of Slo3 [10]: resistant to block
block of Slo1 current ([1]; 250 μM extracellular TEA, at 0 mV): about 50%
zo ([1]; extracellular TEA, 300 μM Ca2+, pH 8.5, fit OB-CB (2') 4 params (zc fixed 0)): 0.23 ± 0.04 e
zc (voltage-dependence of closed state block) ([1]; extracellular TEA, 300 μM Ca2+, pH 8.5, fit OB-CB (2a) 2 params): 0.23 ± 0.02 e
zo (voltage-dependence of open state block) ([1]; extracellular TEA, pipette 300 μM Ca2+, pH 8.5, fit OB (1a) 2 params): 0.34 ± 0.02 e
Kd ([1]; read-out: Kbc (affinity of blocker to closed state), extracellular TEA, 300 μM Ca2+, pH 8.5, fit OB-CB (2a) 2 params): 174 ± 8 µM
Kd ([1]; read-out: Kbo (affinity of blocker to open state), extracellular TEA, pipette 300 μM Ca2+, pH 8.5, fit OB (1a) 2 params): 132 ± 6.9 µM
effect of extracellular TEA on MC13 ([3]; TEA up to 10 mM): only minor effects; also recorded: minimal effect
Kb [11, 18]: 34700 µM
zδ [11]: 0.27 e
Kb [12, 18]: 60000 µM
zδ [12]: 0.26 e
IC50 [13]: 200 to 300 µM
effects on sperm function [14]: not produced
zc ([7]; cytosolic TEA, 0 Ca2+, fit OB-CB (2') 4 params (zo fixed 0)): 0.06 ± 0.20 e
zc [7, 19]: 0.05 ± 0.02 e
zo (z) [7, 19]: 0.05 ± 0.02 e
Kd ([7]; read-out: Kbc, cytosolic TEA, 0 Ca2+, fit OB-CB (2') zo = zc = 0 e): 2360 ± 420 µM
Kd ([7]; read-out: Kbc, cytosolic TEA, 0 Ca2+, fit OB-CB (2a) 2 params): 2010 ± 290 µM
Kb ([7]; read-out: Kbo (Kb), cytosolic TEA, 0 Ca2+, fit OB-CB (2a) 2 params): 2010 ± 290 µM
Kd ([7]; read-out: Kbo, cytosolic TEA, 0 Ca2+, fit OB (1a) zo = 0 e): 330 ± 10 µM
Kd ([7]; read-out: Kbo, cytosolic TEA, 0 Ca2+, fit OB-CB (2') zo = zc = 0 e): 560 ± 60 µM
zc [8, 20]: 0.57 ± 0.32 e
zo [8, 20]: 0.16 ± 0.20 e
zc [8, 21]: 0.22 ± 0.02 e
zo [8, 21]: 0.22 ± 0.02 e
zo (zδ) ([8]; cytosolic TEA, open channel block OB (1a) 2 params): 0.15 ± 0.02 e
Kd ([8]; read-out: Kbc, cytosolic TEA, fit OB-CB (2') 4 params): 61400 ± 34800 µM
Kd ([8]; read-out: Kbc, cytosolic TEA, fit OB-CB (2a) 2 params): 73500 ± 4500 µM
Kd ([8]; read-out: Kbo, cytosolic TEA, fit OB-CB (2') 4 params): 78600 ± 22600 µM
Kd ([8]; read-out: Kbo, cytosolic TEA, fit OB-CB (2a) 2 params): 73500 ± 4500 µM
effect of extracellular TEA on Slo1-Y294V [15]: lack of effect
